Experimental data taken from PubChem BioAssay AID1381 (University of Pittsburgh Molecular Library Screening Center, 2008).
Among all 220,000 compounds or so, about 1,000 (0.45%) were called active.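 The calls were made as follows: active = plate z-score of nuclear minus cytoplasmic receptor signal below a set negative limit, without overly bright fluorescence or cell loss (cut at about -3.5 in these data, passing the limit was not always enough); inactive = the rest, inconclusive results apart.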 The sample as a whole holds a higher share of actives than the screen did.

Assay: inhibitors of GR-EGFP nuclear translocation, primary screen, dynein cargo transport inhibitor project, imaging, high-content, 3617.4 mouse cells (AID 1381)
Settings: stimulated with dexamethasone, 1 µM
Procedure, shortened: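 Buffer or medium: tet-free, stripped-serum medium; reagent: dexamethasone at 1.0 µM final, 30 min; incubation: 48 h induction, 1 h compound, 30 min dex at 37 °C; measured by: formaldehyde fixation, Hoechst nuclear stain, 10x automated fluorescence imaging; read-out: nuclear-to-cytoplasmic GR-EGFP distribution per well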

[1] = measured here: cell count per field, at 20 µM
[2] = measured here: cytoplasmic GR-EGFP intensity, at 20 µM, stronger effect = higher value
[3] = measured here: nuclear GR-EGFP intensity, at 20 µM, stronger effect = lower value
[4] = measured here: cell count per field, at 50 µM
[5] = measured here: cytoplasmic GR-EGFP intensity, at 50 µM, stronger effect = higher value
[6] = measured here: nuclear GR-EGFP intensity, at 50 µM, stronger effect = lower value

SMILES | z-score (at 20 µM, stronger effect = lower value) | z-score [1] | z-score [2] | z-score [3] | z-score (at 50 µM, stronger effect = lower value) | z-score [4] | z-score [5] | z-score [6]
Cc1nnc(SCCCCSc2nnc(C)c(=O)[nH]2)[nH]c1=O | -0.311 (inactive) | -0.339 | -0.259 | -0.0707 | – | – | – | –
COc1ccc(-n2cnc3cc(C(=O)NC4CCCC4)ccc32)cc1 | 0.728 (inactive) | -0.477 | -0.235 | 0.5 | – | – | – | –
CC(C)(C)c1cc(NC(=O)NN2CCOCC2)nn1-c1c(Cl)cc(Cl)cc1Cl | 0.305 (inactive) | 0.973 | -0.287 | -0.0782 | – | – | – | –
Cc1ccc(NC(=O)CN(C)Cc2ccc(F)cc2)c([N+](=O)[O-])c1 | -0.244 (inactive) | -0.235 | -0.22 | -0.284 | – | – | – | –
COc1ccc(Cl)cc1CSc1ncn[nH]1 | 1 (inactive) | -0.49 | -0.24 | 0.812 | – | – | – | –
O=C(CCl)Nc1ccc(Sc2ccc(NC(=O)CCl)cc2)cc1 | -2.59 (inactive) | 0.102 | 0.25 | -1.01 | – | – | – | –
CC1(C)COC(c2cccn2Cc2ccccc2Cl)=N1 | -0.905 (inactive) | 0.489 | -0.115 | 0.38 | – | – | – | –
COc1ccc(C(=O)NCC(=O)N/N=C/c2ccc([N+](=O)[O-])s2)cc1OC | -0.653 (inactive) | 0.617 | -0.211 | -0.24 | – | – | – | –
Cc1ccc(CN2CCC(N3CCC(C(=O)NCC4CCCO4)CC3)CC2)o1 (stereo unspecified) | 0.0309 (inactive) | -0.115 | -0.27 | 0.507 | – | – | – | –
CCCN(c1ccc(C)cc1)c1nc(=O)c2cccnc2s1 | 0.0477 (inactive) | 0.0213 | -0.295 | 0.0592 | – | – | – | –
CCCn1c(SCC(=O)Nc2ccc(C)c(S(=O)(=O)N3CCOCC3)c2)n[nH]c1=O | 1.09 (inactive) | 0.0169 | -0.261 | 0.257 | – | – | – | –
O=c1[nH][nH]c(=O)c2cc(N3CCCC3)ccc12 | -0.37 (inactive) | 0.302 | -0.256 | 0.0156 | – | – | – | –
COC(=O)c1ccc(CSc2nnc(N)s2)o1 | -0.747 (inactive) | 0.802 | -0.292 | -0.243 | – | – | – | –
O=C1C=C(c2ccc(Cl)cc2)C(=O)N1Nc1ccccc1 | -4.4 (active) | -0.124 | 2.35 | -1.87 | – | – | – | –
Cc1cccc(Oc2c([N+](=O)[O-])c(=O)n(C)c3ccccc23)c1 | -4.31 (active) | 0.72 | 0.943 | -2.29 | – | – | – | –
COCC1CCCN(Cc2nc(-c3ccc4c(c3)OCO4)no2)C1 (stereo unspecified) | 0.118 (inactive) | 0.19 | -0.27 | 0.224 | – | – | – | –
Cc1ccc(NC(=O)c2cc(-c3ccc(C)o3)nc3ccccc23)nc1 | – | – | – | – | -3.31 (inactive) | -0.441 | 0.617 | -1.89

SMILES | z-score (at 20 µM, stronger effect = lower value) | z-score [1] | z-score [2] | z-score [3] | z-score (at 50 µM, stronger effect = lower value) | z-score [4] | z-score [5] | z-score [6]
CC(=O)NC1(c2ccc(F)cc2)CCN(C(=O)c2c(F)cccc2F)CC1 | -0.575 (inactive) | 1.07 | -0.235 | -0.241 | – | – | – | –
O=C(Nc1ccccc1Cl)c1ccc2nsnc2c1 | -0.891 (inactive) | 0.488 | -0.235 | -0.5 | – | – | – | –
O=C1/C(=C\c2cccnc2)CN(Cc2ccccc2)C/C1=C\c1cccnc1 | -3.59 (active) | -0.00204 | 0.672 | -2.16 | – | – | – | –
CCOc1ccc(C(C)=O)cc1CSc1nnc(-c2ccncc2)n1CCOC | 0.185 (inactive) | 0.406 | -0.242 | 0.523 | – | – | – | –
COc1ccc(NC(=S)Nc2ccccc2Cl)cn1 | 1.03 (inactive) | -0.0291 | -0.33 | 0.285 | – | – | – | –
Cc1cccc(OP(=O)(Nc2c(C)n(C)n(-c3ccccc3)c2=O)Oc2cccc(C)c2)c1 | 1.6 (inactive) | -1.31 | -0.218 | 1.25 | – | – | – | –
CC1=C/C(=N\S(=O)(=O)c2ccccc2)C(C(C)C)=CC1=O | -0.707 (inactive) | -0.217 | -0.313 | 0.209 | – | – | – | –
COc1ccccc1NS(=O)(=O)N(C)C | -0.0864 (inactive) | 0.4 | -0.101 | 0.17 | – | – | – | –
COc1cc(OC)nc(S(C)(=O)=O)n1 | 0.268 (inactive) | -0.196 | -0.228 | -0.13 | – | – | – | –
O=c1[nH]c(N2CCN(Cc3ccc4c(c3)OCO4)CC2)nc2c1CCCC2 | -1.03 (inactive) | 2.27 | -0.309 | -0.0483 | – | – | – | –
Cn1c2ccccc2c(=O)c2c(O)cccc21 | -0.39 (inactive) | 0.337 | -0.342 | -0.208 | – | – | – | –
CCOC(=O)C1=C(C)OC(N)=C(C#N)C1c1cncc(-c2ccc(F)cc2)c1 (stereo unspecified) | -3.9 (active) | -0.136 | 0.28 | -1.42 | – | – | – | –
O=C1C=CC(=O)N1c1ccc(N2CCCCC2)cc1 | -4.11 (active) | -2.21 | 2.18 | -1.81 | – | – | – | –
O=C(CSc1nnc(-c2cccnc2)n1Cc1ccco1)c1ccc(Cl)cc1 | -0.358 (inactive) | -0.0648 | -0.209 | -0.055 | – | – | – | –
Nc1ncnc(Nc2cccc(Cl)c2Cl)n1 | -1.6 (inactive) | 0.756 | -0.225 | -1.2 | – | – | – | –
CCOc1cc(N2CCOCC2)c(OCC)cc1NC(=O)C1=NN(c2cccc(C)c2)C(=O)CC1 | 0.424 (inactive) | 0.873 | -0.249 | -0.0907 | – | – | – | –
O=c1[nH]c2ccccc2n2c(-c3ccccc3)nnc12 | – | – | – | – | -4.53 (active) | 0.378 | 0.89 | -2.64
